Reference: ChEMBL document CHEMBL4368942, “Dual inhibitors of RAF-MEK-ERK and PI3K-PDK1-AKT pathways: Design, synthesis and preliminary anticancer activity studies of 3-substituted-5-(phenylamino) indolone derivatives” (Bioorg Med Chem, 2019)
Activity calls are given as the source filed them. The calls are words filed in the database; no cut-off is given here.

Tests used:
[1] = tested on: A549; assay: Antiproliferative activity against human A549 cells after 48 hrs by MTT assay; assay type: functional, cell-based; conditions: A549, 48 h
Method in brief: (§1)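 Cells grown in DMEM with 10% FBS and penicillin/streptomycin at 37°C, 5% CO2. 2 × 10^5 cells seeded per well in 200 µL medium. Compounds added 30 min after seeding, then 48 h incubation at 37°C. MTT (5 mg/ml stock) added for the last 4 h. Formazan dissolved in DMSO.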

[2] = tested on: NCI-H460; assay: Antiproliferative activity against human NCI-H460 cells after 48 hrs by MTT assay; assay type: functional, cell-based; conditions: NCI-H460, 48 h; method in brief: as §1
[3] = tested on: A549; assay: Induction of apoptosis in human A549 cells assessed as viable cells at 2.5 uM after 12 hrs by Annexin V-FITC/propidium iodide staining-based flow cytometric analysis (reference value: 90.6%); assay type: functional; conditions: A549, 12 h, read-out: Activity
Method in brief: (§2)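 After 12 h treatment with DMSO as control, A549 cells were harvested by trypsin, washed twice in PBS and resuspended at 1 × 10^6 cells/mL in binding buffer. Annexin V-FITC and PI staining for 30 min at room temperature in the dark. Flow cytometry with 488 nm excitation, FITC read at 530 nm and PI at 670 nm. Quadrant percentages are means of three independent experiments.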

[4] = tested on: A549; assay: Induction of apoptosis in human A549 cells assessed as early apoptotic cells at 5 uM after 12 hrs by Annexin V-FITC/propidium iodide staining-based flow cytometric analysis (reference value: 7.19%); assay type: functional; method in brief: as §2
[5] = tested on: A549; assay: Inhibition of PI3K/PDK1/AKT in human A549 cells assessed as reduction in AKT phosphorylation after 8 hrs by Western blot analysis; assay type: cell-based
Method in brief: (§3)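 Western blot with primary antibody in BSA overnight at 4°C. Washes in TBS/0.05% Tween-20, then secondary antibody for 1 h at room temperature. Chemiluminescent detection. p-ERK or p-AKT band density normalized to β-actin loading control versus control. Average of three independent experiments.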

[6] = tested on: A549; assay: Induction of apoptosis in human A549 cells assessed as viable cells at 5 uM after 12 hrs by Annexin V-FITC/propidium iodide staining-based flow cytometric analysis (reference value: 90.6%); assay type: functional; conditions: A549, 12 h, read-out: Activity; method in brief: as §2
[7] = tested on: A549; assay: Induction of apoptosis in human A549 cells assessed as necrotic cells at 2.5 uM after 12 hrs by Annexin V-FITC/propidium iodide staining-based flow cytometric analysis (reference value: 1.42%); assay type: functional; method in brief: as §2
[8] = tested on: A549; assay: Induction of apoptosis in human A549 cells assessed as early apoptotic cells at 2.5 uM after 12 hrs by Annexin V-FITC/propidium iodide staining-based flow cytometric analysis (reference value: 7.19%); assay type: functional; method in brief: as §2
[9] = tested on: A549; assay: Induction of apoptosis in human A549 cells assessed as necrotic cells at 5 uM after 12 hrs by Annexin V-FITC/propidium iodide staining-based flow cytometric analysis (reference value: 1.42%); assay type: functional; method in brief: as §2
[10] = tested on: A549; assay: Inhibition of RAF/MEK/ERK in human A549 cells assessed as reduction in ERK phosphorylation at 2.5 uM after 8 hrs by Western blot analysis; assay type: cell-based; method in brief: as §3
[11] = tested on: A549; assay: Inhibition of PI3K/PDK1/AKT in human A549 cells assessed as reduction in AKT phosphorylation at 2.5 uM after 8 hrs by Western blot analysis; assay type: cell-based; method in brief: as §3
[12] = tested on: A549; assay: Induction of apoptosis in human A549 cells assessed as late apoptotic cells at 2.5 uM after 12 hrs by Annexin V-FITC/propidium iodide staining-based flow cytometric analysis (reference value: 0.76%); assay type: functional; method in brief: as §2
[13] = tested on: A549; assay: Inhibition of RAF/MEK/ERK in human A549 cells assessed as reduction in ERK phosphorylation after 8 hrs by Western blot analysis; assay type: cell-based; method in brief: as §3
[14] = tested on: A549; assay: Induction of apoptosis in human A549 cells assessed as late apoptotic cells at 5 uM after 12 hrs by Annexin V-FITC/propidium iodide staining-based flow cytometric analysis (reference value: 0.76%); assay type: functional; method in brief: as §2
[15] = tested on: A549; assay: Inhibition of PI3K/PDK1/AKT in human A549 cells assessed as remaining AKT phosphorylation level at 1 uM after 8 hrs by Western blot analysis
[16] = tested on: A549; assay: Inhibition of RAF/MEK/ERK in human A549 cells assessed as reduction in ERK phosphorylation at 1 uM after 8 hrs by Western blot analysis relative to control; assay type: cell-based; method in brief: as §3
[17] = tested on: A549; assay: Inhibition of PI3K/PDK1/AKT in human A549 cells assessed as reduction in AKT phosphorylation at 1 uM after 8 hrs by Western blot analysis; assay type: cell-based; method in brief: as §3

Row | SMILES | IC50 [1] [µM] | IC50 [2] [µM] | also measured
1 | CCCCCCC1(O)C(=O)Nc2ccc(Nc3ccc(Cl)cc3)cc21 (configuration not stated) | 5.4 | 30.3 | 
2 | CCCCCCC1(O)C(=O)Nc2ccc(Nc3ccc(OC)cc3)cc21 (configuration not stated) | 18.6 | > 100 | 
3 | CCCCCC1(O)C(=O)Nc2ccc(Nc3ccc(F)cc3)cc21 (configuration not stated) | 5.9 | > 100 | 
4 | O=C1Nc2ccc(Nc3ccccc3Cl)cc2C1(O)Cc1ccccc1 (configuration not stated) | 2.3 | 14.6 | 
5 | O=C1Nc2ccc(Nc3ccc(Cl)cc3)cc2/C1=C\C1CCCCC1 | 2.4 | 13.2 | 
6 | CC(C)CCC1C(=O)Nc2ccc(Nc3ccc(Cl)cc3)cc21 (configuration not stated) | 2 | 48.7 | 
7 | CCCCC1(O)C(=O)Nc2ccc(Nc3ccc(C(F)(F)F)cc3)cc21 (configuration not stated) | 2.3 | 12 | 
8 | O=C1Nc2ccc(Nc3ccc(Cl)cc3)cc2C1CC1CCCCC1 (configuration not stated) | 16.6 | > 100 | 
9 | CCCCCCC1(O)C(=O)Nc2ccc(Nc3ccc(C(F)(F)F)cc3)cc21 (configuration not stated) | 2.8 | 18.8 | 
10 | NC1(c2ccc(-c3nc4ccn5c(=O)[nH]nc5c4cc3-c3ccccc3)cc2)CCC1 [MK-2206] | 8.1 |  | remaining p-AKT level [15]: 33%; inhibition [16]: Active
11 | CCCCCCC1(O)C(=O)Nc2ccc(Nc3ccc(F)cc3)cc21 (configuration not stated) | 12 | 50.7 | 
12 | CCCCCC1(O)C(=O)Nc2ccc(Nc3ccc(Cl)cc3)cc21 (configuration not stated) | 1.9 | 40.8 | viability at 2.5 µM [3]: 83.2%; Activity [4]: 20.3%; viability at 5 µM [6]: 72.3%; Activity [7]: 2.31%; Activity [8]: 11.9%; Activity [9]: 1.82%; Activity [12]: 2.57%; Activity [14]: 5.65%
13 | Cn1cnc2c(F)c(Nc3ccc(Br)cc3Cl)c(C(=O)NOCCO)cc21 [SELUMETINIB] | 5.2 |  | inhibition [17]: inactive; inhibition [16]: 65%
14 | CCCCCC1(O)C(=O)Nc2ccc(Nc3ccc(C(F)(F)F)cc3)cc21 (configuration not stated) | 2.2 | 16.3 | 
15 | CC(C)CCC1(O)C(=O)Nc2ccc(Nc3ccc(C(F)(F)F)cc3)cc21 (configuration not stated) | 4.2 | 17.2 | 
16 | CC(C)C/C=C1/C(=O)Nc2ccc(Nc3ccc(Cl)cc3)cc21 | 7.4 | 50.9 | 
17 | O=C1Nc2ccc(Nc3ccc(Cl)cc3)cc2/C1=C\c1ccccc1 | 15 | 13.5 | 
18 | Cc1ccc(Nc2ccc3c(c2)/C(=C\C2CCCCC2)C(=O)N3)cc1 | 28.2 | 45.5 | 
19 | CCCCCC1(O)C(=O)Nc2ccc(Nc3ccc(OC)cc3)cc21 (configuration not stated) | 8 | 16.2 | 
20 | CCC/C=C1/C(=O)Nc2ccc(Nc3ccc(C)cc3)cc21 | 3.6 | 19 | 
21 | Cc1ccc(Nc2ccc3c(c2)C(CC2CCCCC2)C(=O)N3)cc1 (configuration not stated) | > 30 | > 100 | 
22 | Cc1ccc(Nc2ccc3c(c2)C(CCC(C)C)C(=O)N3)cc1 (configuration not stated) | 6.6 | 55.3 | 

Now from value to molecule, other results behind:

Row | IC50 [1] [µM] | IC50 [2] [µM] | SMILES | also measured
23 | 24.9 | 80.4 | O=C1Nc2ccc(Nc3ccc(F)cc3)cc2C1(O)Cc1ccc2c(c1)OCO2 (configuration not stated) | 
24 | 4.1 | 31.6 | Cc1ccc(Nc2ccc3c(c2)C(O)(Cc2ccccc2)C(=O)N3)cc1 (configuration not stated) | 
25 | 12.1 | > 100 | CCCCCCC1(O)C(=O)Nc2ccc(Nc3ccc(C)cc3)cc21 (configuration not stated) | 
26 | 16.7 | > 100 | Cc1ccc(Nc2ccc3c(c2)/C(=C\c2ccc4c(c2)OCO4)C(=O)N3)cc1 | 
27 | 18.9 | 63.6 | Cc1ccc(Nc2ccc3c(c2)C(Cc2ccc4c(c2)OCO4)C(=O)N3)cc1 (configuration not stated) | 
28 | 1.8 | 18.2 | O=C1Nc2ccc(Nc3ccc(C(F)(F)F)cc3)cc2C1(O)Cc1ccc2c(c1)OCO2 (configuration not stated) | viability at 2.5 µM [3]: 82.7%; Activity [4]: 25.5%; inhibition [5]: Dose-dependent effect; viability at 5 µM [6]: 65.3%; Activity [7]: 2.25%; Activity [8]: 11.6%; Activity [9]: 1.7%; inhibition [10]: Active; inhibition [11]: Active; Activity [12]: 3.39%; inhibition [13]: Dose-dependent effect; Activity [14]: 7.57%
29 | 11.9 | 14.7 | Cc1ccc(Nc2ccc3c(c2)C(O)(Cc2ccc4c(c2)OCO4)C(=O)N3)cc1 (configuration not stated) | 
30 | 12.5 | 22.7 | Cc1ccc(Nc2ccc3c(c2)C(O)(CCC(C)C)C(=O)N3)cc1 (configuration not stated) | 
31 | 3 | 26.6 | O=C1Nc2ccc(Nc3ccc(Cl)cc3)cc2C1(O)Cc1ccc2c(c1)OCO2 (configuration not stated) | 
32 | > 30 | > 100 | O=C1Nc2ccc(Nc3ccc(F)cc3)cc2C1Cc1ccc2c(c1)OCO2 (configuration not stated) | 
33 | 6 | 36.7 | O=C1Nc2ccc(Nc3ccc(Cl)cc3)cc2C1Cc1ccc2c(c1)OCO2 (configuration not stated) | 
34 | 2.7 | 25 | CC(C)CCC1(O)C(=O)Nc2ccc(Nc3ccc(Cl)cc3)cc21 (configuration not stated) | 
35 | 2.8 | 24.4 | CCCCC1(O)C(=O)Nc2ccc(Nc3ccc(Cl)cc3)cc21 (configuration not stated) | 
36 | 5.7 | 16.8 | CC(C)CCC1(O)C(=O)Nc2ccc(Nc3ccc(F)cc3)cc21 (configuration not stated) | 
37 | 2 | 9.1 | O=C1Nc2ccc(Nc3ccc(C(F)(F)F)cc3)cc2C1(O)Cc1ccccc1 (configuration not stated) | 
38 | 26.3 | > 100 | O=C1Nc2ccc(Nc3ccc(F)cc3)cc2/C1=C\c1ccc2c(c1)OCO2 | 
39 | 3.1 | 24.6 | O=C1Nc2ccc(Nc3ccc(Cl)cc3)cc2/C1=C\c1ccc2c(c1)OCO2 | 
40 | 3 | 18.1 | O=C1Nc2ccc(Nc3ccc(F)cc3)cc2C1(O)Cc1ccccc1 (configuration not stated) | 
41 | 8.1 | > 100 | CCCCCC1(O)C(=O)Nc2ccc(Nc3ccc(C)cc3)cc21 (configuration not stated) | 
42 | 3.1 | 20.2 | O=C1Nc2ccc(Nc3ccc(Cl)cc3)cc2C1(O)Cc1ccccc1 (configuration not stated) | 
43 | 7.5 | 31.8 | CCCCC1(O)C(=O)Nc2ccc(Nc3ccc(C)cc3)cc21 (configuration not stated) | 
44 | 6.5 | 32.5 | CCCCC1(O)C(=O)Nc2ccc(Nc3ccc(F)cc3)cc21 (configuration not stated) | 
45 | > 30 | > 100 | COc1ccc(Nc2ccc3c(c2)C(O)(Cc2ccccc2)C(=O)N3)cc1 (configuration not stated) | 
